From PMC11770135 (Journal of Pesticide Science, 2024)

Tests used:
[1] = test system: respiratory complexes I, III, and IV (NADH oxidase activity); assay: NADH oxidase activity; assay type: biochemical, housefly (Musca domestica); conditions: housefly mitochondria; compound added during NADH oxidation at final 40 nM
In short: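 Housefly crude mitochondria were prepared by homogenizing in 250 mM sucrose, 5.0 mM EDTA, 10 mM Tris-HCl (pH 7.5), then differential centrifugation, and permeabilized by freeze-thawing. Protein was 30 µg/mL in 150 mM KCl, 2.5 mM MgCl₂, 30 mM KPi (pH 7.4) at 30°C. The reaction was started with 150 µM NADH, and NADH oxidation was followed at 340 nm.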

[2] = target: T1, Qi site of complex III (Lucilia sericata, UniProt A7DT80); assay: MS-based competition binding, Qi site; design: species or system green bottle fly (Lucilia sericata); conditions: reporter ligand FloMet 15 nM; two independent experiments
T1 sequence (A7DT80 1-378): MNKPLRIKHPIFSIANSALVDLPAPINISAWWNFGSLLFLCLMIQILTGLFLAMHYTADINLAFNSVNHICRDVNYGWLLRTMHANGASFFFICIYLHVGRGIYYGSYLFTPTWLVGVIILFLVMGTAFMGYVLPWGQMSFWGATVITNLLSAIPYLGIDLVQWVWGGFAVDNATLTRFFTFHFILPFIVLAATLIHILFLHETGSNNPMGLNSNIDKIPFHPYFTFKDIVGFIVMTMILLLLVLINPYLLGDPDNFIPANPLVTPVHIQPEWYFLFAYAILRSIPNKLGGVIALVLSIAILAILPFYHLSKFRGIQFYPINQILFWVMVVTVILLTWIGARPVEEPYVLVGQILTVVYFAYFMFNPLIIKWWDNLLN
In short: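 20–40 µg particles were incubated with reporter and competitor for 1 hr at room temperature in 50 mM Tris-HCl, 120 mM NaCl, 0.1 mM EDTA (pH 7.4) with bacitracin and undecyl maltoside. Bound ligand was filtered, acetonitrile-extracted and quantified by LC-ESI-MS/MS. Ki came from a one-site LogKi fit.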

[3] = test system: cytochrome b hemes of complex III; assay: Reduction of cytochrome b hemes in housefly mitochondria; assay type: biochemical, housefly (Musca domestica); conditions: myxothiazol 8 µM with FloMet 5 µM or antimycin A 2 µM
In short: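 Housefly mitochondria at 0.8 mg/mL were held in 150 mM KCl, 2.5 mM MgCl₂, 1 µM rotenone, 0.2 µM SF6847, 2.0 mM KCN and 30 mM KPi (pH 7.4) at 30°C, and equilibrated with inhibitor(s) for 4 min. Reduction was started with succinate and recorded in dual-wavelength mode. Full reduction was set with excess sodium dithionite.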

| Compound | inhibition of NADH oxidase activity [1] | displacement of FloMet bound to the Qi site [2] | effect on reduction of cytochrome b hemes, in combination with myxothiazol [3] |
| --- | --- | --- | --- |
| CCc1nc2cc(C)c(Oc3ccc(OC(F)(F)F)cc3)cc2c(OC(=O)OC)c1C [FLO, 2-ethyl-3,7-dimethyl-6-[4-(trifluoromethoxy)phenoxy]quinolin-4-yl methyl carbonate] | almost no inhibition |  |  |
| CCCCCC[C@H]1C(=O)O[C@H](C)[C@H](NC(=O)c2cccc(NC=O)c2O)C(=O)O[C@@H](C)[C@@H]1OC(=O)CC(C)C [antimycin A] |  | displaced FloMet at low nano molar range | suppression of the reduction of b hemes |
